Data published in ChEMBL document CHEMBL1125703, “Synthesis, hydrolysis rates, supercomputer modeling, and antibacterial activity of bicyclic tetrahydropyridazinones” (J Med Chem, 1991).

Assays:
Assay type in all cases: ADME
Settings in all cases: buffer
[1] = Compound was evaluated for its hydrolysis at pH 10 half-life period (T1/2)
Method in brief: (§1)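 Alkaline hydrolysis, i.e. chemical reactivity of the lactam ring with hydroxide ion, followed by pH stat at the pH named in the line. Ionic strength (μ) was 0.5 and the temperature 35 °C. Pseudo-first-order rate constants and half-lives were obtained under these conditions. Some entries are single determinations.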

[2] = Compound was evaluated for its hydrolysis at pH 10 expressed as pseudo first order rate constant (K) (micro = 0.5); method in brief: as §1
[3] = Compound was evaluated for its hydrolysis at pH 9 half life period (T1/2); method in brief: as §1
[4] = Compound was evaluated for its hydrolysis at pH 9 expressed as pseudo first order rate constant (K) (micro = 0.5); method in brief: as §1
[5] = Compound was evaluated for its hydrolysis at pH 9 for half life period (T1/2); method in brief: as §1

For `CO/N=C(/C(=O)NC1CCN2CC(C(=O)[O-])=C(C(=O)[O-])N2C1=O)c1csc(N)n1.[Na+].[Na+]` (stereo not given), the half-life [1] was 285 min, the k [2] was 0.146 h⁻¹ and the half-life [3] was 2880 min. It also gave a k [4] of 0.0144 h⁻¹.
For `CO/N=C(/C(=O)NC1CN2CC(C#N)=C(C(=O)O)N2C1=O)c1csc(N)n1` (stereo not given), the half-life [3] was 24 min and the k [4] was 1.73 h⁻¹.
In the case of `CO/N=C(/C(=O)NC1CN2CC(C(=O)O)=C(C(=O)O)N2C1=O)c1csc(N)n1` (stereo not given), the half-life [1] is reported as 128 min and the k [2] is reported as 0.324 h⁻¹.
Compound `CO/N=C(/C(=O)NC1CCN2CC(C(C)=O)=C(C(=O)O)N2C1=O)c1csc(N)n1` (stereo not given) has a k [4] of 3.16 h⁻¹ and a half-life [5] of 13.2 min.
`CO/N=C(\C(=O)NC1CN2CC(C(C)=O)=C(C(=O)O)N2C1=O)c1csc(N)n1` (stereo not given) showed a half-life [3] of 57.6 min and a k [4] of 0.724 h⁻¹.
`CO/N=C(/C(=O)NC1CCN2CC(C#N)=C(C(=O)O)N2C1=O)c1csc(N)n1` (stereo not given) gave a half-life [3] of 24 min and a k [4] of 1.75 h⁻¹.
`CC1(C)S[C@@H]2[C@H](NC(=O)COc3ccccc3)C(=O)N2[C@H]1C(=O)O` [PENICILLIN V] gave a k [2] of 0.248 h⁻¹.
